Test system: HEK-293T
Experiment: Multiplex assay against HEK293T
Format: toxicity, cell-based
Settings: human
In short: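 Live cells carried four stains from seeding: Hoechst33342, BioTracker Green Microtubule Cytoskeleton Dye, MitoTracker Red and Annexin V Alexa Fluor 680. They were imaged on a CQ1 microscope at 37°C and 5% CO2 after compound addition. Using CellPathfinder machine-learning gating, cells were split into Hoechst high-intensity objects or normal cells, normal cells into healthy, pyknosed or fragmented nuclei, and pyknosed cells into mitotic or apoptotic; tubulin, mitochondrial-mass and membrane-permeability phenotypes are per cents of healthy-nucleus cells.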

[1] = 12 h, 1 µM, compound concentration 1 uM, replicate 1
[2] = 12 h, 1 µM, compound concentration 1 uM, replicate 2
[3] = 12 h, 10 µM, compound concentration 10 uM, replicate 1
[4] = 12 h, 10 µM, compound concentration 10 uM, replicate 2
[5] = 24 h, 1 µM, compound concentration 1 uM, replicate 1
[6] = 24 h, 1 µM, compound concentration 1 uM, replicate 2
[7] = 24 h, 10 µM, compound concentration 10 uM, replicate 1
[8] = 24 h, 10 µM, compound concentration 10 uM, replicate 2
[9] = 48 h, 1 µM, compound concentration 1 uM, replicate 1
[10] = 48 h, 1 µM, compound concentration 1 uM, replicate 2
[11] = 48 h, 10 µM, compound concentration 10 uM, replicate 1
[12] = 48 h, 10 µM, compound concentration 10 uM, replicate 2

CC(C)COc1ccc(CNC(=O)N(Cc2ccc(F)cc2)C2CCN(C)CC2)cc1 [PIMAVANSERIN]
Population Apoptotic (%) [1]: 39%
Population Fragmented Nuclei (%) [1]: 5%
Population Healthy Nuclei (%) [1]: 82%
Population Hoechst High Intensity Objects (%) [1]: 6%
Population Membrane Permeable-Phenotype (%) [1]: 0%
Population Mitochondria Different-Phenotype (%) [1]: 50%
Population Mitotic Cells (%) [1]: 60%
Population Normal (%) [1]: 93%
Population Pyknosed Nuclei (%) [1]: 11%
Population Tubulin-Different-Phenotype (%) [1]: 49%
Total Cell Count [1]: 430
Population Apoptotic (%) [2]: 54%
Population Fragmented Nuclei (%) [2]: 7%
Population Healthy Nuclei (%) [2]: 74%
Population Hoechst High Intensity Objects (%) [2]: 11%
Population Mitochondria Different-Phenotype (%) [2]: 68%
Population Mitotic Cells (%) [2]: 46%
Population Normal (%) [2]: 88%
Population Pyknosed Nuclei (%) [2]: 18%
Population Tubulin-Different-Phenotype (%) [2]: 35%
Total Cell Count [2]: 311
Population Apoptotic (%) [3]: 62%
Population Fragmented Nuclei (%) [3]: 10%
Population Healthy Nuclei (%) [3]: 60%
Population Hoechst High Intensity Objects (%) [3]: 19%
Population Membrane Permeable-Phenotype (%) [3]: 0%
Population Mitochondria Different-Phenotype (%) [3]: 89%
Population Mitotic Cells (%) [3]: 37%
Population Normal (%) [3]: 80%
Population Pyknosed Nuclei (%) [3]: 28%
Population Tubulin-Different-Phenotype (%) [3]: 81%
Total Cell Count [3]: 285
Population Apoptotic (%) [4]: 79%
Population Fragmented Nuclei (%) [4]: 7%
Population Healthy Nuclei (%) [4]: 64%
Population Hoechst High Intensity Objects (%) [4]: 25%
Population Mitochondria Different-Phenotype (%) [4]: 87%
Population Mitotic Cells (%) [4]: 20%
Population Normal (%) [4]: 74%
Population Pyknosed Nuclei (%) [4]: 27%
Population Tubulin-Different-Phenotype (%) [4]: 66%
Total Cell Count [4]: 237
Population Apoptotic (%) [5]: 33%
Population Fragmented Nuclei (%) [5]: 9%
Population Healthy Nuclei (%) [5]: 77%
Population Hoechst High Intensity Objects (%) [5]: 6%
Population Membrane Permeable-Phenotype (%) [5]: 2%
Population Mitochondria Different-Phenotype (%) [5]: 42%
Population Mitotic Cells (%) [5]: 66%
Population Normal (%) [5]: 93%
Population Pyknosed Nuclei (%) [5]: 13%
Population Tubulin-Different-Phenotype (%) [5]: 40%
Total Cell Count [5]: 553
Population Apoptotic (%) [6]: 48%
Population Fragmented Nuclei (%) [6]: 4%
Population Healthy Nuclei (%) [6]: 82%
Population Hoechst High Intensity Objects (%) [6]: 8%
Population Membrane Permeable-Phenotype (%) [6]: 0%
Population Mitochondria Different-Phenotype (%) [6]: 55%
Population Mitotic Cells (%) [6]: 51%
Population Normal (%) [6]: 91%
Population Pyknosed Nuclei (%) [6]: 12%
Population Tubulin-Different-Phenotype (%) [6]: 30%
Total Cell Count [6]: 394
Population Apoptotic (%) [7]: 81%
Population Fragmented Nuclei (%) [7]: 10%
Population Healthy Nuclei (%) [7]: 57%
Population Hoechst High Intensity Objects (%) [7]: 27%
Population Membrane Permeable-Phenotype (%) [7]: 0%
Population Mitochondria Different-Phenotype (%) [7]: 94%
Population Mitotic Cells (%) [7]: 18%
Population Normal (%) [7]: 72%
Population Pyknosed Nuclei (%) [7]: 31%
Population Tubulin-Different-Phenotype (%) [7]: 77%
Total Cell Count [7]: 285
Population Apoptotic (%) [8]: 84%
Population Fragmented Nuclei (%) [8]: 12%
Population Healthy Nuclei (%) [8]: 54%
Population Hoechst High Intensity Objects (%) [8]: 34%
Population Mitochondria Different-Phenotype (%) [8]: 100%
Population Mitotic Cells (%) [8]: 15%
Population Normal (%) [8]: 65%
Population Pyknosed Nuclei (%) [8]: 32%
Population Tubulin-Different-Phenotype (%) [8]: 69%
Total Cell Count [8]: 215
Population Apoptotic (%) [9]: 27%
Population Fragmented Nuclei (%) [9]: 13%
Population Healthy Nuclei (%) [9]: 77%
Population Hoechst High Intensity Objects (%) [9]: 5%
Population Membrane Permeable-Phenotype (%) [9]: 1%
Population Mitochondria Different-Phenotype (%) [9]: 31%
Population Mitotic Cells (%) [9]: 72%
Population Normal (%) [9]: 94%
Population Pyknosed Nuclei (%) [9]: 8%
Population Tubulin-Different-Phenotype (%) [9]: 33%
Total Cell Count [9]: 869
Population Apoptotic (%) [10]: 48%
Population Fragmented Nuclei (%) [10]: 9%
Population Healthy Nuclei (%) [10]: 84%
Population Membrane Permeable-Phenotype (%) [10]: 0%
Population Mitochondria Different-Phenotype (%) [10]: 33%
Population Mitotic Cells (%) [10]: 51%
Population Pyknosed Nuclei (%) [10]: 6%
Population Tubulin-Different-Phenotype (%) [10]: 21%
Total Cell Count [10]: 601
Population Apoptotic (%) [11]: 75%
Population Fragmented Nuclei (%) [11]: 29%
Population Healthy Nuclei (%) [11]: 30%
Population Hoechst High Intensity Objects (%) [11]: 52%
Population Membrane Permeable-Phenotype (%) [11]: 0%
Population Mitochondria Different-Phenotype (%) [11]: 88%
Population Mitotic Cells (%) [11]: 24%
Population Normal (%) [11]: 47%
Population Pyknosed Nuclei (%) [11]: 40%
Population Tubulin-Different-Phenotype (%) [11]: 58%
Total Cell Count [11]: 235
Population Apoptotic (%) [12]: 61%
Population Fragmented Nuclei (%) [12]: 31%
Population Hoechst High Intensity Objects (%) [12]: 60%
Population Mitochondria Different-Phenotype (%) [12]: 92%
Population Mitotic Cells (%) [12]: 38%
Population Normal (%) [12]: 40%
Population Pyknosed Nuclei (%) [12]: 37%
Population Tubulin-Different-Phenotype (%) [12]: 64%
Total Cell Count [12]: 205
